Experimental data reported in the RNAGym collection of RNA variant scans (doi:10.1126/science.aae0568).
Fewer inactive variants are shown than the library holds.

B1: tRNA (parent)
chain: GUUCCGUUGGCGUAAUGGUAACGCGUCUCCCUCCUAAGGAGAAGACUGCGGGUUCGAGUCCCGUACGGAACG

Variants of: B1
Assay: yeast fitness relative to wild type (ratio to wild type); higher = fitter; tRNA-Arg(CCU), competitive growth, 37 C, YPD
Summary of the method: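 For this measurement, the tRNA-Arg(CCU) gene was varied by chemical synthesis at a 3% per-site mutation rate across 69 sites, and each variant was placed at the native genomic locus in Saccharomyces cerevisiae. The pooled strains went through a 24-hour competition in YPD at 37°C in six parallel replicates, with amplicons from start and end populations read by 100-nucleotide paired-end sequencing. Darwinian fitness relative to wild type followed from the change in each genotype's frequency. Genotypes needed ≥ 100 starting reads, and estimates < 0.5 were set to 0.5.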

| Variant | yeast fitness |
| --- | --- |
| GUUGCGUUCGCGUAAUGGUAAAGCGUCUCCCUCCUAAGGAGAAGACUGCGGGUUCGAGUCCCGUACGGAACG [C4G G9C C22A] | ≤ 0.5 |
| GUUGCGUUCGCGUAAUGGUAACGCGUCUCCCUGCUAAGGAGAAGACUGCGGGUUCGAGUCUCGUACGGAGCG [C4G G9C C33G C61U A70G] | ≤ 0.5 |
| GUUGCGUUCGCGUAAUGGUAACGCGUCUCCCUCCUAAGGAAAAGACUGCGGGUUUGAGACCCGUACGGAACG [C4G G9C G41A C55U U59A] | ≤ 0.5 |
| GUUGCGUUGCCGUAAUGGUAACGCGUCUCCCUCCUAAGGAGAAGAAUGCGGGUUCGAGUCCCGUACGCAACG [C4G G10C C46A G68C] | ≤ 0.5 |
| GUUGCGUUCACGUAAUGGUAACGUGUCUCCCUCCUAAGGAGAAGACUGCGGGUUCGAGUCCCGUACGGAACG [C4G G9C G10A C24U] | ≤ 0.5 |
| GUUGCGUUCGCGUAAUGGUAACGCGUCUCCCUGCUAAGGAGAAGACUGCGGGUUCGAGUCCCGUACGGAACG [C4G G9C C33G] | 0.674 |
| GUUGCGUUGCGGUAAUGGUAACGCGUCUCCCUCCUAUGGAGAGGACUGCGGGUUCGAGUCCCGUACGGGACG [C4G G10C C11G A37U A43G A69G] | ≤ 0.5 |
| GUUGCGUUGGCGUAAUGGUAACGCGUCUCCCUCCUAAGGAGAAGACUGCGGGUUCGAGUGCCGUACGCAACG [C4G C60G G68C] | 0.622 |
| GUUGCCUGGGCGUAAUAGUAACACGUCUCCCUCCUAAGGAGAAGGCUGCGGGUUCGAGUCCCGUACGGACCG [C4G G6C U8G G17A G23A A45G A70C] | ≤ 0.5 |
| GUUGCGUUGCCGUAAUGGUAACGCGUCUCCCUCCUAAGGAGAAGAGUGCGGGUUCGAGUCCCGUACGGAACG [C4G G10C C46G] | 0.632 |
| GUUGCGUUAGCGUAAUGGUAACGCGUCUCCCUCCUAAGGAGAAGACUGCCGGUUCGAGUCCCGUACAGAACG [C4G G9A G50C G67A] | ≤ 0.5 |
| GUUGCGUUCGCGUAAUGGUAAAGCGUCUCCCUCCUAAGGAGAAGACUGCGGGUUCGAGUCCAGUAGGGAACG [C4G G9C C22A C62A C66G] | ≤ 0.5 |
| GUUGCAUUGGCGUAAUGGUAACGCGUCUCCCUCCUAAGGAGAAGACUGCGGGUUCGAGUCCCGUACGGUACG [C4G G6A A69U] | 0.667 |
| GUUGCGUUACCGUAAUGGUAACGCGUCUACCUCCUAAGGAGAAGACUGCUGGUUCGAGGCCCGUACGGAACG [C4G G9A G10C C29A G50U U59G] | 0.599 |
| GUUGCGUUGCCCUAAUGGUACCGCGUCUCCCUCCUAAGGAGAAGACUCCGGGUUCGAGUCCCGUACGGAACG [C4G G10C G12C A21C G48C] | ≤ 0.5 |
| GUUGCGUUGACGUAAUGGUAACGCGUGUCCCUCCUAAGGAGAAGUCUGGGGGUUAGAGUCCCGUACGGAACG [C4G G10A C27G A45U C49G C55A] | 0.617 |
| GUUGCGUUCGCGUAAUGGUAACGCGUCUCCCUCCUAACGAGAAGACUGCGGGUUCGAGUCCCGUACGAAACG [C4G G9C G38C G68A] | ≤ 0.5 |
| GUUGCCUUGGCGUAAUGGUAACGCGUCUCCCUCCUCAGGAGAAGACUGCGGGUUCGAGUCCGGUAAGGAACG [C4G G6C A36C C62G C66A] | ≤ 0.5 |
| GUUGCGUUCGCGUAAUGGUAAAGCGUCUCCCUCCUAAGGAGAAGACUGCGGGUUCGAGUCCCGUACAGAACG [C4G G9C C22A G67A] | ≤ 0.5 |

| Variant | yeast fitness |
| --- | --- |
| GUUGCGUUAGCGUAAUGCUAACGCGUCUCCUUCCUAAGGAGAAGACUGCGGGUUAGAGUCCCGUCCGGAACG [C4G G9A G18C C31U C55A A65C] | ≤ 0.5 |
| GUUGCGUUACCGUAAUGGUAACGCGUCUACCUCCUAGGGAGAAGACUGCUGGUUCGAGGCCCGUACGGAACG [C4G G9A G10C C29A A37G G50U U59G] | ≤ 0.5 |
| GUUGCGUUCGCGUAAUGGUAACGCGUCUCCCUCCUAAGGAAAAGACUGCGGGUUCGAGUCUCGUACGGAACG [C4G G9C G41A C61U] | ≤ 0.5 |
| GUUGCGUUGACGUAAUGGUAACGCGUCUUCCUCCUAAGGAGAAGAGUGCGGGUUCGAGUCCCGUACGGAACG [C4G G10A C29U C46G] | ≤ 0.5 |
| GUUGCGUUGGCGUAAUGGUAACGCGUCUCCCUCCUAAGGAGAAGACUGCGGGUUCGAGUCCCGUAUGGAACG [C4G C66U] | 0.836 |
| GUUGCGUUGGCGUAAUGGUAACGCGUCUCCCUCCUAAGGAGAAGACUGCGGGUUCGAGUCCCGUAGGGAACG [C4G C66G] | 0.671 |
| GUUGCGUUGGCGUAAUGGUAACGCGUCUCCCUCCUAAGGAGAAGACUGCGGGUUCGAGUCCAGUACGGAACG [C4G C62A] | 0.67 |
| GUUGCGUUCGCGUAAUGGUAACGCGUCUCCCUCCUAAGGAGUAGACUGCGGGUUGGAGUCCCGUACGGAACG [C4G G9C A42U C55G] | ≤ 0.5 |
| GUUGCGUUGGCGUAAUGGUAACGCGUCUCCCUCCUAAGGAGAAGACUGCGGGUUCGAGUACCGUACGGAACG [C4G C60A] | 0.642 |
| GUUGCGUUGACGUAAUGGUAACGCGUCUCCCUCCUAAGGACAAGACUGCGGGUUCGAGUCCCGUACGGAACG [C4G G10A G41C] | ≤ 0.5 |
| GUUGCGUUGACGUAAUGGUAACGCGUCUCCCUCCUAAGGAGAAGACUGCGGGUUCGAGUCCCGUACGGUACG [C4G G10A A69U] | 0.625 |
| GUUGCGUUGCCGUAAUGGUAACGCGCGUCCCUCCUAGGAAGAAGACUGCGGGUUCGAGUCCCGUACGGAACG [C4G G10C U26C C27G A37G G39A] | ≤ 0.5 |
| GUUGCAUUGCCGUAAUGGAAACGGGUCUCCCUCCUAAGGAGAGGACUGCGGGUUCGAGUCGCGUUCGGAACG [C4G G6A G10C U19A C24G A43G C61G A65U] | 0.576 |
| GUUGCGUUAGCGUGAUGGUAACGCCUCUCCCUCCUAAGGAGAAGACUGCGGGUUCGCGUCCCGAACGGAACG [C4G G9A A14G G25C A57C U64A] | ≤ 0.5 |
| GUUGCGUUGGCGUAAUGGUAACGCGUCUCCCUCCUAAGGAGAAGACUGCGGGUUCGAGUCUCGUACGGAACG [C4G C61U] | 0.935 |
| GUUGCGUUGGCGUAAUGGUAACGCGUCUCCCUCCUAAGGAGAAGACUGCGGGUUCGAGUCGCGUACGGAACG [C4G C61G] | 0.659 |
| GUUGCGUUGACGUAAUGGUAGCGCGUCUCCCUCCUAAGGAGAAGACUGCGGGUUCGAGUCCCGUACGGAACG [C4G G10A A21G] | 0.547 |
| GUUGCCUUGGCGUAAUGGUACCGCGUCUCCUUCCAAAGGAGAAGACGGCGGGUUCGAGUCCCGUACGGAACG [C4G G6C A21C C31U U35A U47G] | 0.569 |
